Where only a bound is given, the exact number is not on record here.

One data set concerns HeLa. Put plainly: Cytotoxicity against human HeLa cells after 24 hrs by trypan blue dye exclusion assay. It counts as cell-based.
Details: not given
In short, it runs like this: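 HeLa cells grown in DMEM with penicillin/streptomycin. Compound from DMSO stock was added once cultures reached 70% confluency, then incubated 24 h at 37 °C under CO₂. Cells were PBS-washed, detached with 0.25% trypsin for 5 min, and resuspended in PBS. Trypan blue was added for about 10 min at room temperature. Viable and dead cells were counted by hemacytometer, and IC₅₀ derived.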
For the molecule `COc1ccc(C(=O)/C=C/c2ccc(OCC(=O)NCCCCCCNc3ccnc4cc(Cl)ccc34)cc2)cc1`, the IC50 (commonly the concentration at which inhibition is half-maximal) was found to be 40000 nM.

In turn, `COc1ccc(/C=C/C(=O)c2ccc(OCC(=O)NCCCCCCNc3ccnc4cc(Cl)ccc34)cc2)cc1` yielded an IC50 of 25000 nM.

Test system in another data set: not listed separately
Nature of the data set: Selectivity index, ratio of IC50 for human HeLa cells to IC50 for CQ-resistant Plasmodium falciparum W2. It counts as toxicity, cell-based. As to conditions: read-out: Ratio IC50. The method, boiled down:
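Ratio of HeLa IC50 to W2 IC50. HeLa cells grown in DMEM with penicillin/streptomycin to 70% confluency, dosed from DMSO stocks, and incubated 24 h at 37 °C in CO2. Cells were then washed, trypsinized, stained with trypan blue for about 10 min at room temperature, and viable/dead cells counted by hemacytometer. IC50 fitted from counts.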
Regarding `COc1ccc(C(=O)/C=C/c2ccc(OCC(=O)NCCCCCCNc3ccnc4cc(Cl)ccc34)cc2)cc1`, the selectivity ratio stood at 1130. For the molecule `COc1ccc(/C=C/C(=O)c2ccc(OCC(=O)NCCCCCCNc3ccnc4cc(Cl)ccc34)cc2)cc1`, the selectivity ratio was 1400.

Another data set relates to Plasmodium falciparum. Put plainly: Antimalarial activity against CQ-resistant Plasmodium falciparum W2 assessed as parasite growth inhibition after 48 hrs by YOYO-1 dye based flow cytometry. It counts as functional, organism-based. As to conditions: W2, 48 h. The method, boiled down:
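W2 strain cultured in RPMI-1640 with 10% human serum, sorbitol-synchronized (5%). Ring-stage microcultures exposed to a range of compound concentrations (DMSO ≤0.1% final; 0.1% DMSO controls) for 48 h. Fixed 48 h in 1% formaldehyde/PBS pH 7.4 at room temperature, stained with 1 nM YOYO-1 in 0.1% Triton X-100/PBS, and parasitemia read by flow cytometry. IC50 from nonlinear fit of duplicate experiments.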
In general terms: A flow cytometer gives signals particle by particle.
As to `O=C(COc1ccc(C(=O)/C=C/c2ccccc2)cc1)NCCCCCCNc1ccnc2cc(Cl)ccc12`, the IC50 amounted to 4070 nM.

For the molecule `O=Cc1ccc(OCC(=O)NCCCCNc2ccnc3cc(Cl)ccc23)cc1`, the IC50 was determined as 444 nM. On the same count and under the same terms, as for `CC(=O)c1ccc(OCC(=O)NCCCCNc2ccnc3cc(Cl)ccc23)cc1`, the figure is 148 nM; as for `O=Cc1ccc(OCC(=O)NCCNc2ccnc3cc(Cl)ccc23)cc1`, 419 nM. On the same count and under the same terms, then `O=C(O)COc1ccc(/C=C/C(=O)c2ccccc2)cc1`, with greater than 10000 nM. The same measure, in the same setting: then `O=C(COc1ccc(/C=C/C(=O)c2ccccc2)cc1)NCCNc1ccnc2cc(Cl)ccc12`, with 905 nM; and `O=C(COc1ccc(/C=C/C(=O)c2ccccc2)cc1)NCCCNc1ccnc2cc(Cl)ccc12`, with 109 nM. On to `O=C(COc1ccc(C(=O)/C=C/c2ccccc2)cc1)NCCCNc1ccnc2cc(Cl)ccc12`, for which the IC50 came to 46.3 nM. As for `COc1ccc(/C=C/C(=O)c2ccc(OCC(=O)O)cc2)cc1`, the concentration for half-maximal inhibition (IC50) is greater than 10000 nM. On to `O=C(COc1ccc(C(=O)/C=C/c2ccccc2)cc1)NCCCCNc1ccnc2cc(Cl)ccc12`, for which the IC50 was found to be 398 nM. Still for that read-out and setting: then `CC(=O)c1ccc(OCC(=O)NCCCCCCNc2ccnc3cc(Cl)ccc23)cc1`, with 71.1 nM. Take `COc1ccc(C(=O)/C=C/c2ccc(OCC(=O)O)cc2)cc1`: the half-inhibitory concentration (IC50) was greater than 10000 nM. Still for that read-out and setting: then `COc1ccc(C(=O)/C=C/c2ccc(OCC(=O)NCCCNc3ccnc4cc(Cl)ccc34)cc2)cc1`, with 221 nM; and `COc1ccc(/C=C/C(=O)c2ccc(OCC(=O)NCCNc3ccnc4cc(Cl)ccc34)cc2)cc1`, with 2740 nM. For the molecule `O=C(COc1ccc(/C=C/C(=O)c2ccccc2)cc1)NCCCCNc1ccnc2cc(Cl)ccc12`, the IC50 was determined as 139 nM.

Take `COc1ccc(C(=O)/C=C/c2ccc(OCC(=O)NCCCCCCNc3ccnc4cc(Cl)ccc34)cc2)cc1`: the IC50 was found to be 35.4 nM. Still for that read-out and setting: then `O=C(COc1ccc(C(=O)/C=C/c2ccccc2)cc1)NCCNc1ccnc2cc(Cl)ccc12`, with 840 nM; and `COc1ccc(/C=C/C(=O)c2ccc(OCC(=O)NCCCCCCNc3ccnc4cc(Cl)ccc34)cc2)cc1`, with 17.8 nM; and `CC(=O)c1ccc(OCC(=O)NCCNc2ccnc3cc(Cl)ccc23)cc1`, with 558 nM. Still for that read-out and setting: then `COc1ccc(/C=C/C(=O)c2ccc(OCC(=O)NCCCCNc3ccnc4cc(Cl)ccc34)cc2)cc1`, with 170 nM.

Regarding `COc1ccc(C(=O)/C=C/c2ccc(OCC(=O)NCCCCNc3ccnc4cc(Cl)ccc34)cc2)cc1`, the IC50 was determined as 63 nM. The same measure, in the same setting: as for `COc1ccc(C(=O)/C=C/c2ccc(OCC(=O)NCCNc3ccnc4cc(Cl)ccc34)cc2)cc1`, the figure is 379 nM; as for `CC(=O)c1ccc(OCC(=O)NCCCNc2ccnc3cc(Cl)ccc23)cc1`, 173 nM; as for `O=C(O)COc1ccc(C(=O)/C=C/c2ccccc2)cc1`, greater than 10000 nM. `O=Cc1ccc(OCC(=O)NCCCCCCNc2ccnc3cc(Cl)ccc23)cc1`: the IC50 amounted to 875 nM. Same read-out and setting: as for `COc1ccc(/C=C/C(=O)c2ccc(OCC(=O)NCCCNc3ccnc4cc(Cl)ccc34)cc2)cc1`, the figure is 50.5 nM; as for `C[C@@H]1CC[C@H]2[C@@H](C)C(=O)O[C@@H]3O[C@@]4(C)CC[C@@H]1[C@]32OO4` [ARTEMISININ], 6.5 nM; as for `O=Cc1ccc(OCC(=O)NCCCNc2ccnc3cc(Cl)ccc23)cc1`, 73.4 nM.

The record behind these values is ChEMBL document CHEMBL3414452, “Synthesis and in vitro antiplasmodial evaluation of 7-chloroquinoline-chalcone and 7-chloroquinoline-ferrocenylchalcone conjugates” (Eur J Med Chem, 2015).
